Test [1] can be described thus: Inhibition of human erythrocyte calpain using Suc-Leu-Tyr-AMC substrate after 30 mins by spectrofluorimetry. The method, boiled down: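 Human erythrocyte calpain I, 34 nM stock added to start, with Suc-Leu-Tyr-AMC, NaCl and CaCl2 in 50 mM Tris–HCl pH 7.5, 1 mM DTT; DMSO ≤1% final. After 30 min at rt, AMC fluorescence read (ex 380/em 460 nm) against calpain-free blank. IC50 from percent inhibition across concentrations; means ± SD, three independent experiments.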

Test [2] concerns Radical scavenging activity. The test is described as follows: Antioxidant activity assessed as DPPH free radical scavenging activity after 30 mins. It counts as functional. The method, boiled down: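 Test samples in ethanol mixed with 100 µM ethanolic DPPH, incubated 37 °C for 30 min; absorbance read at 515 nm. Percent inhibition taken against ethanol-treated controls; IC50 is the concentration scavenging 50% of DPPH radicals. Means ± SD of three independent experiments.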
A general note: The DPPH test is a chemical assay of radical scavenging.

In another test the test system is Liver. The test is described as follows: Antioxidant activity in rat liver homogenates assessed as inhibition of iron-ascorbic acid mix-induced lipid peroxidation after 30 mins by TBARS assay. In kind it is functional, tissue-based. As to conditions: 0.5 h. The method, boiled down:
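Rat liver homogenate (11 mg protein/ml, Bradford vs BSA) incubated with 10 µM […], 0.4 mM ascorbic acid and graded compound concentrations in 50 mM Tris–HCl pH 7.5, 37 °C for 30 min. Stopped with TBA–TCA reagent containing HCl and BHT, heated 95 °C 30 min, centrifuged, supernatant A535 read. IC50 from three independent experiments, means ± SD.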

As for `COc1ccc(CCNC(=O)C(=O)[C@H](Cc2ccccc2)NC(=O)c2oc3cc(OC)c(OC)cc3c(=O)c2C)cc1`, the IC50 in test [1] worked out at 270 nM.

In test [1], `COc1ccc(CCNC(=O)C(=O)[C@H](Cc2ccccc2)NC(=O)c2oc3cc(OC)c(O)cc3c(=O)c2C)cc1` showed an IC50 of 100 nM.

For `Cc1c(C(=O)N[C@@H](Cc2ccccc2)C(=O)C(=O)NCc2ccccc2)oc2cc(O)c(O)cc2c1=O`, the IC50 in test [1] turned out to be 280 nM; in test [2], 26500 nM; in the test with Liver, 48700 nM.

Consider `COc1ccc(CCNC(=O)C(=O)[C@H](Cc2ccccc2)NC(=O)c2oc3cc(O)c(O)cc3c(=O)c2C)cc1`, for which the figures for the IC50 (in test [1]; in test [2]; in the test with Liver) were 1290 nM, 41400 nM and 52500 nM, respectively.

For `Cc1c(C(=O)N[C@@H](Cc2ccccc2)C(=O)C(N)=O)oc2ccccc2c1=O`, the IC50 in test [1] was 70 nM; in test [2], above 100000 nM; in the test on Liver it was above 100000 nM.

On to `O=C1O[C@H]([C@@H](O)CO)C(O)=C1O` [ASCORBIC ACID], for which the IC50 is 30800 nM in test [2] and above 100000 nM in the test on Liver.

Turning to `COc1ccc(CCNC(=O)C(=O)[C@H](Cc2ccccc2)NC(=O)c2oc3cc(OC)ccc3c(=O)c2C)cc1`, 230 nM corresponded to half-maximal inhibition in test [1] (IC50).

As for `Cc1c(C(=O)N[C@@H](Cc2ccccc2)C(=O)C(=O)NCc2ccccc2)oc2cc(O)ccc2c1=O`, the IC50 in test [1] was 130 nM.

In test [1], `COc1ccc2c(=O)c(C)c(C(=O)N[C@@H](Cc3ccccc3)C(=O)C(N)=O)oc2c1` registered an IC50 of 120 nM.

In turn, `COc1cc2oc(C(=O)N[C@@H](Cc3ccccc3)C(=O)C(=O)NCc3ccccc3)c(C)c(=O)c2cc1O` showed an IC50 in test [1] of 110 nM.

As for `COc1ccc2c(=O)c(C)c(C(=O)N[C@@H](Cc3ccccc3)C(=O)C(=O)NCc3ccccc3)oc2c1`, inhibition in test [1] was half-maximal at 430 nM (IC50).

Take `COc1cc2oc(C(=O)N[C@@H](Cc3ccccc3)C(=O)C(N)=O)c(C)c(=O)c2cc1OC`: the IC50 in test [1] turned out to be 90 nM.

Consider `COc1ccc(CCNC(=O)C(=O)[C@H](Cc2ccccc2)NC(=O)c2oc3cc(O)ccc3c(=O)c2C)cc1`, for which inhibition in test [1] was half-maximal at 90 nM (IC50).

As for `COc1cc2oc(C(=O)N[C@@H](Cc3ccccc3)C(=O)C(=O)NCc3ccccc3)c(C)c(=O)c2cc1OC`, the IC50 in test [1] is 190 nM.

For orientation: IC50 means the concentration that gives 50% inhibition.

Source of the values: ChEMBL document CHEMBL1777677, “Synthesis of chromone carboxamide derivatives with antioxidative and calpain inhibitory properties” (Eur J Med Chem, 2011).
